Results from article PMC9435035 (ACS Omega, 2022).

Assays:
α-glucosidase = α-glucosidase (Saccharomyces cerevisiae, UniProt P53341); test: α-glucosidase inhibitory activity; type: biochemical; conditions: read-out: glucosidase inhibition IC50 ± SEM; mean ± SEM
Balb/C mice = test: acute toxicity study in mice; type: in vivo
How it was run: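 Two-phase modified Lorke protocol in Balb/C mice (20–25 g), four per group. Phase 1: control given Tween-80 (2%); other groups received oral test compound at 100, 500 or 1000 mg/kg. Phase 2: oral doses of 1250, 1500 and 2000 mg/kg. Animals observed for the first 24 h, then daily for 2 weeks for diarrhea, convulsions, lethargy, sleeping, salivation and tremors, with mortality monitored.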

[1] = system: overnight fasted normal rats; test: oral glucose tolerance test; type: in vivo, Wistar albino rats; conditions: OGTT, glucose 3 g/kg oral
[2] = system: streptozotocin-induced diabetic Wistar rats; test: antidiabetic activity: blood glucose in STZ-induced diabetes; type: in vivo, Wistar albino rats
How it was run: (§1)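 Male Wistar albino rats (170–200 g, 8–10 weeks), fasted overnight, given STZ 50 mg/kg i.p. in 0.1 M citrate buffer, then 10% glucose for 3 days. Tail-vein glucose by glucometer at 72 h; >250 mg/dL counted as diabetic. Body weight and blood glucose on days 1, 7, 14, 21 and 28. Means ± SEM, one-way ANOVA with Dunnett's test.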

[3] = body weight of STZ-induced diabetic rats; type: in vivo, Wistar albino rats; conditions: for body weight, day 1: day 1, in g (unit assumed); for body weight, day 7: day 7, in g (unit assumed); for body weight, day 14: day 14, in g (unit assumed); for body weight, day 21: day 21, in g (unit assumed); for body weight, day 28: day 28, in g (unit assumed)
How it was run: as §1

[4] = system: streptozotocin-induced diabetic Wistar rats; test: lipid profile in streptozotocin-induced diabetes; type: in vivo, Wistar albino rats; conditions: STZ-diabetic rats
How it was run: (§2)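 STZ-diabetic Wistar rats (n = 8 per group) received test compound at 10 or 20 mg/kg p.o., or glibenclamide 500 μg/kg p.o., once daily for 28 days; controls received vehicle. On day 28, rats were anesthetised with pentobarbital sodium (35 mg/kg) and blood was drawn by cardiac puncture. Serum ALP, SGPT, SGOT, LDL, HDL, TG, total cholesterol, creatinine and insulin were measured. Means ± SEM, one-way ANOVA with Dunnett's test.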

[5] = system: streptozotocin-induced diabetic Wistar rats; test: serum profile; type: in vivo, Wistar albino rats; conditions: STZ-diabetic rats; for (ALP) IU / (SGOT) IU / (SGPT) IU: serum
How it was run: as §2

Chain of α-glucosidase (P53341 whole entry): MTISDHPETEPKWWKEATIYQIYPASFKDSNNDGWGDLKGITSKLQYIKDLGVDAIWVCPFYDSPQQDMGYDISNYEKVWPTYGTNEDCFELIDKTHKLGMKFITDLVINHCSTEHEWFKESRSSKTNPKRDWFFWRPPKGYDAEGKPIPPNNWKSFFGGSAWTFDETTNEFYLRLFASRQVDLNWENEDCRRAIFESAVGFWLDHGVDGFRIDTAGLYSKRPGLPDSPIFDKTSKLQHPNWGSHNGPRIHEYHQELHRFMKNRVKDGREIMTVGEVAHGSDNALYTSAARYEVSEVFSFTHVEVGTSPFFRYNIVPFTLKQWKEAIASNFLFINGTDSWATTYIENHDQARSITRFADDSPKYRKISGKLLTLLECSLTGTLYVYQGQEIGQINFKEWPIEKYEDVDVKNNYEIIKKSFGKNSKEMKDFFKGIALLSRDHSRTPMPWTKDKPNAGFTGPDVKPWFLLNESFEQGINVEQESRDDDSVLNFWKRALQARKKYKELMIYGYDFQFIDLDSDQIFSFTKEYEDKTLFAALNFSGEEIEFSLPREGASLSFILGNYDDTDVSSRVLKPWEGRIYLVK

2-(4-(Benzyloxy)-3-methoxyphenyl)-4-(p-tolyl)-2,3-dihydrobenzo[b][1,5]thiazepine [12B]
IC50 (α-glucosidase): 3.79 ± 0.22 µM
mortality (Balb/C mice; maximum oral dose of 2000 mg/kg (b.w.)): no mortality
toxic effects (diarrhea, convulsions, lethargy, sleeping, salivation, tremor) (Balb/C mice; oral up to 2000 mg/kg, observed daily for 2 weeks): no toxic effects
blood glucose level, 0 min ([1]; dose 10 mg/kg): 101.67 ± 4.55 mg/dL
blood glucose level, 30 min ([1]; dose 10 mg/kg): 121.63 ± 4.56 mg/dL
blood glucose level, 60 min ([1]; dose 10 mg/kg): 122.02 ± 4.66 mg/dL
blood glucose level, 90 min ([1]; dose 10 mg/kg): 115.31 ± 4.61 mg/dL
blood glucose level, 120 min ([1]; dose 10 mg/kg): 114.19 ± 4.61 mg/dL
blood glucose level, 0 min ([1]; dose 20 mg/kg): 105.59 ± 4.61 mg/dL
blood glucose level, 30 min ([1]; dose 20 mg/kg): 117.38 ± 4.01 mg/dL
blood glucose level, 60 min ([1]; dose 20 mg/kg): 117.61 ± 4.60 mg/dL
blood glucose level, 90 min ([1]; dose 20 mg/kg): 110.71 ± 4.91 mg/dL
blood glucose level, 120 min ([1]; dose 20 mg/kg): 111.21 ± 4.31 mg/dL
blood glucose level, day 1 ([2]; 10 mg/kg p.o. once daily): 371.67 ± 4.66 mg/dL
blood glucose level, day 7 ([2]; 10 mg/kg p.o. once daily): 301.41 ± 4.56 mg/dL
blood glucose level, day 14 ([2]; 10 mg/kg p.o. once daily): 209.60 ± 4.22 mg/dL
blood glucose level, day 21 ([2]; 10 mg/kg p.o. once daily): 152.56 ± 4.71 mg/dL
blood glucose level, day 28 ([2]; 10 mg/kg p.o. once daily, day 28, 10 mg/kg): 138.92 ± 4.67 mg/dL
blood glucose level, day 1 ([2]; 20 mg/kg p.o. once daily): 369.56 ± 4.56 mg/dL
blood glucose level, day 7 ([2]; 20 mg/kg p.o. once daily): 237.11 ± 4.39 mg/dL
blood glucose level, day 14 ([2]; 20 mg/kg p.o. once daily): 167.49 ± 5.02 mg/dL
blood glucose level, day 21 ([2]; 20 mg/kg p.o. once daily): 131.69 ± 4.77 mg/dL
blood glucose level, day 28 ([2]; 20 mg/kg p.o. once daily, day 28, 20 mg/kg): 114.74 ± 5.09 mg/dL
body weight, day 1 ([3]; 10 mg/kg): 187.5 ± 4.39
body weight, day 7 ([3]; 10 mg/kg): 185.1 ± 4.71
body weight, day 14 ([3]; 10 mg/kg): 184.5 ± 4.06
body weight, day 21 ([3]; 10 mg/kg): 187.0 ± 4.39
body weight, day 28 ([3]; 10 mg/kg): 173.9 ± 4.28
body weight, day 1 ([3]; 20 mg/kg): 189.7 ± 4.08
body weight, day 7 ([3]; 20 mg/kg): 184.7 ± 4.66
body weight, day 14 ([3]; 20 mg/kg): 187.1 ± 4.11
body weight, day 21 ([3]; 20 mg/kg): 189.3 ± 4.60
body weight, day 28 ([3]; 20 mg/kg): 175.3 ± 5.01
HDL ([4]; 10 mg/kg for 28 days): 45.91 ± 2.70 mg/dL
TG ([4]; 10 mg/kg for 28 days): 149.81 ± 4.60 mg/dL
LDL ([4]; 10 mg/kg for 28 days, 10 mg/kg): 134.89 ± 4.33 mg/dL
total CH ([4]; 10 mg/kg for 28 days, 10 mg/kg): 152.11 ± 4.11 mg/dL
HDL ([4]; 20 mg/kg for 28 days): 53.24 ± 2.08 mg/dL
TG ([4]; 20 mg/kg for 28 days): 117.97 ± 4.01 mg/dL
LDL ([4]; 20 mg/kg for 28 days, 20 mg/kg): 113.71 ± 4.16 mg/dL
total CH ([4]; 20 mg/kg for 28 days, 20 mg/kg): 136.03 ± 4.39 mg/dL
insulin level ([5]; 10 mg/kg for 28 days): 0.651 ± 0.34 ng/mL
serum creatinine ([5]; 10 mg/kg for 28 days): 0.90 ± 0.30 mg/dL
(ALP) IU ([5]; 10 mg/kg for 28 days): 215.19 ± 4.10 IU
(SGOT) IU ([5]; 10 mg/kg for 28 days): 26.01 ± 2.01 IU
(SGPT) IU ([5]; 10 mg/kg for 28 days): 26.53 ± 2.38 IU
insulin level ([5]; 20 mg/kg for 28 days): 0.660 ± 0.30 ng/mL
serum creatinine ([5]; 20 mg/kg for 28 days): 0.80 ± 0.38 mg/dL
(ALP) IU ([5]; 20 mg/kg for 28 days): 205.93 ± 4.67 IU
(SGOT) IU ([5]; 20 mg/kg for 28 days): 22.91 ± 2.87 IU
(SGPT) IU ([5]; 20 mg/kg for 28 days): 23.35 ± 2.54 IU
